Variants at the floor of the assay were thinned out.
B1: tRNA (parent)
chain: CUCUCGGUAGCCAAGUUGGUUUAAGGCGCAAGACUUUAAUUUAUCACUACGAAAUCUUGAGAUCGGGCGUUCGACUCGCCCCCGGGAGAUUUUUUCCUCGAGCAA

Variants of: B1
Experiment: nonsense suppression (GFP-seq) (ratio to wild type); higher = more function; SUP4oc tRNA, yeast GFP reporter sort-seq
In short: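 Each variant's nonsense suppression (GFPSEQ) is a cell-share-weighted bin median GFP/RFP relative to the unmutated parent tRNA. Yeast with genome-integrated tRNA variants from a ~3% random-mutation library, a galactose-driven GFP ochre reporter and RFP were grown in raffinose/galactose medium with 80 mg/L adenine, then sorted into GFP/RFP bins for Illumina sequencing. Variants needed ≥100 reads and ≥30 cells.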

Nonsense suppression, ≤ 0.026:
CUCUCGGUAGCCAUGUUGGUUUAAGGAGCAAGACUUUAAUUUAUCACUACGAAAUCUUGAGAUCGGGCGUUCGACUCCCCCCCGGGCGAUUUUUUCCUCGAGCAA [A14U C27A G78C A87C]
CUCUCGGUAGCCAGGUUGGUUUAAGGCGCAAGACUUUAAUUUAUCACUACGAAAUCUUGAGAUAAGGCGUUCGACUCGCCCCCGGGAGAUUUUUUCCUCGAGCAA [A14G C64A G65A]
CUCUCGGUAGCCACGUUGGUUUAAGGCGCAAGACUUUAAUUUAUCACUACGAAAUCUUGAGAUCGGGCGUUCGACUCGCCCUCGGGAGAUUUUUUCCUCGAGCAA [A14C C82U]
CUCUCGGUAGCCAGGUUGGUUUACGGCGCAGGACUUUAAUUUAUCACUACGAAAUGUUGAGAUCGGGCGUUCGACUCGCCCCCGGGAGAUUUUUUCCUCGAGCAA [A14G A24C A31G C56G]
CUCUCGGUAGCCAGGUUAGUCUAAGGCGCGAGGCUUUAAUUUAUCACUACGAAAUCUUGAGAUCGGGCGUUCGACUCGACCACGGGAGUUUUUUUCCUCGAGCAA [A14G G18A U21C A30G A33G C79A C82A A89U]
CUCUCGGUAGCCAGGUUGGUUUAAGGCGCAAGACUUUAAUUUAUCACUACGAAAUCUUGAGAUCGGGCGUUCGCCUCGCCCCCGGGAGAUUUUUUCCUCGAGCAA [A14G A74C]
CUCUCGGUAGCCAGGUUGAUUUAAGGCGCAUGACUUUAAUUUAUCACUACGAAAUCUUGAGAUCGCGCGUUCGCCUCUCCCCCGGGAGAUUUUUUCCUCGAGCAA [A14G G19A A31U G66C A74C G78U]
CUCUCGGUAGCCAGGUAGGUUUAAAGCGUAAGACUUUAAUUUAUCACUACGAAAUCUUGAGAGCGGGCGUUCGACUCGCCCCCGGGAGAUUUUUUCCUCGAGCAA [A14G U17A G25A C29U U63G]
CUCUCGGUAGCCAUGUUGGUUUAAGGCGCAAGUGUUUAAUUUAUCACUACGAAAUCUUCAGAUCGGGCGUUCGACUCGCCCCCGGGAGAUUUUUUCCUCGAGCAA [A14U A33U C34G G59C]
CUCUCGGUAGCCAGGUUGGUUUAAGGCGCAAGACCUUAAUUUAUCACUACGAAAUCUUGAGAUCGGGCGUUCGACUCGCCCCCGGGAGAUUUUUUCCUCGAGCAA [A14G U35C]
CUCUCGGUAGCCAUGUUCGUUUAAGGCGCAAGACUUUAAUUUAUCACUACGAAAUCUUGAGAUCGGGCGUUCGACUCGCUCCCGGGAGAUUUUUUCCUCGAGCAA [A14U G18C C80U]
CUCUCGGUAGCCAUGUUGGUUUAAGACGCAAGACUUUAAUUUAUCACUACGAAAUCAUGAGAUCGGGCGUUCGACUCGCCCCCGGGAGAUUUUUUCCUCGAGCAA [A14U G26A U57A]
CUCUCGGUAGCCAUGUUGGUUUAACGUGCAAGACUUUAAUUUAUCACUACGAAAUCUUGAGAUCGGGCGUUCGACUCGCCCCCGGGAGAUUUUUUCCUCGAGCAA [A14U G25C C27U]
CUCUCGGUAGCCACGUUGGUUUAAGGCGCAAGACUUUAAUUUAUCACUACGAAAUCUUGAGAUCGGGGGUUCGACUCGCCCCCGGGAGAUUUUUUCCUCGAGCAA [A14C C68G]
CUCUCGGUAGCCAGGGUGGUUUAAGGCGCAAGACUUUAAUUUAUCACUACGAAAUCUUGAGAUUGGGCGUUCGACUCGCCCCCGGGAGAUUUUUUCCUCGAGCAA [A14G U16G C64U]
CUCUCGGUAGCCAGGUUGGUUUAAGGCGCAAGACUUUAAUUUAUCACUACGAAAUCUUGAGAUCGGGCGUUCGACUCGCCCCCGGGUGAUUUUUUCCUCGAGCAA [A14G A87U]
CUCUCGGUAGCCAGGUUGGUUUAAGGCGCAAGGCUUUAAUUUAUCACUACGAAAUCUUGAGAUCGGGCCUUCGACUCGCCCCCGGGAGAUUUUUUCCUCGAGCAA [A14G A33G G69C]
CUCUCGGUAGCCACGGUGGUUUAAGGCGCAAGACUUUAAUUUAUCACUACGAAACCUUGAGAUCGGGCGUUCGACUCGCCCCCGGGAGAUUUUUUCCUCGAGCAA [A14C U16G U55C]
CUCUCGGUAGCCAGGUUGGUUUAAGGCUCAAGACUUUAAUUUAUCACUACGAAAUCUUGAGAUCGGGCGUUCGACUCCCCCCCGGGAGAUUUUUUCCUCGAGCAA [A14G G28U G78C]
CUCUCGGUAGCCACGUUGGUUUAAGGCGCAAGACUUUAAUUUAUCACUACGAAAUCUUUAGAUCGGGCGUUCGACUCGCCCCCGGGAGAUUUUUUCCUCGAGCAA [A14C G59U]
CUCUCGGUAGCCAUCUUGGUUUAAGGCGCAAGACUUUAAUUUAUCACUACGAAAUCUUGCGAUCGGGCGUUCGACUCGUCCCCGGGAGAUUUUUUCCUCGAGCAA [A14U G15C A60C C79U]
CUCUCGGUAGCCACGUUGGGUUAAGGCGCAAGACUUUAAUUUAUCACUACGAAAUCUUGAGAUCGGGCGUUCGACUCGCCCCCGGGAGAUUUUUUCCUCGAGCAA [A14C U20G]

Nonsense suppression, 0.0272:
CUCUCGGUAGCCAGGUUGGUUUAAGGCGCAAGACUUUAAUUUAUCACUACGAAAUCUUGAGAUCGGGCGUUCGACUCACCCCCGGGAGAUUUUUUCCUCGAGCAA [A14G G78A]

Nonsense suppression, 0.0456:
CUCUCGGUAGCCAGGUUGGUUUAAGGCGCAAGACUUUAAUUUAUCACUACGAAAUCUUGGGAUCGGGCGUUCGACUCGCCCCCGGGAGAUUUUUUCCUCGAGCAA [A14G A60G]

Nonsense suppression, 0.0337:
CUCUCGGUAGCCAGGUUGGUUUAAGGCGCUAGACUUUAAUUUAUCACUACGAAAUCUUGAGAUCGGGCGUUCGACUCGCCCCCGGGAGAUUUUUUCCUCGAGCAA [A14G A30U]

Nonsense suppression, 0.03:
CUCUCGGUAGCCAGGUUGGUUUAAGGCGCGAGACUUUAAUUUAUCACUACGAAAUCUUGAGAUCGGGCGUUCGACUCGCCCCCGGGAGAUUUUUUCCUCGAGCAA [A14G A30G]

Nonsense suppression, 0.0278:
CUCUCGGUAGCCAGGUUGGUUUAAGGCGCAAGACUUUAAUUUAUCACUACGAAAUCUUGACAUCGGGCGUUCGACUCGCCCCCGGGAGAUUUUUUCCUCGAGCAA [A14G G61C]
